Source: ChEMBL document CHEMBL1140719, “A Drosophila model to identify polyamine-drug conjugates that target the polyamine transporter in an intact epithelium” (J Med Chem, 2008)

Test system: not listed separately
Test: Inhibition of disc eversion in Drosophila melanogaster imaginal disc cells at 18 uM
Format: functional
Conditions: not given
Procedure, shortened: (§1)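 Larvae are Oregon-R, from eggs laid for 24 h at 25 °C on cornmeal medium with bromophenol blue. About 30 leg imaginal discs per culture are cultured 15 h at 25 °C in 1 mL minimal Robb's medium (pH 7.2) with 1 µg/mL 20-hydroxyecdysone and 18 µM compound. Spermidine at 100 µM is added as competitor where stated.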

| SMILES | inhibition at 18 µM [%] |
| --- | --- |
| NCCCCNCCCCNCc1c2ccccc2cc2ccccc12 | 97.6 |
| NCCCNCCCNCc1c2ccccc2cc2ccccc12 | 85.4 |
| NCCCCNCCCN [SPERMIDINE] | 4.8 |
| CCN(CCCCNCCCCN)Cc1c2ccccc2cc2ccccc12 | 5.5 |
| NCCCCNCc1c2ccccc2cc2ccccc12 | 78.4 |
| CCN(CCCNCCCN)Cc1c2ccccc2cc2ccccc12 | 88.5 |
| NCCCNCc1c2ccccc2cc2ccccc12 | 95.2 |
| NCCCCNCCCNCc1c2ccccc2cc2ccccc12 | 7.8 |
| CCN(CCCN)Cc1c2ccccc2cc2ccccc12 | 75.7 |
| NCCCNCCCCNCc1c2ccccc2cc2ccccc12 | 73.9 |

Test system: not listed separately
Test: Cytotoxicity against Drosophila melanogaster imaginal disc cells by Trypan blue exclusion test
Format: cell-based
Conditions: not given
Procedure, shortened: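 Oregon-R Drosophila melanogaster leg imaginal discs are dissected in Ringer's with 0.1% BSA and cultured 15 h at 25 °C in minimal Robb's medium (pH 7.2). The medium holds 18 µM conjugate and 1 µg/mL 20-hydroxyecdysone. Viability of noneverted disc cells is then judged by Trypan blue exclusion, with everted control discs for comparison.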

| SMILES | Activity |
| --- | --- |
| NCCCCNCCCCNCc1c2ccccc2cc2ccccc12 | Toxic |
| NCCCNCCCCNCc1c2ccccc2cc2ccccc12 | Toxic |

Test system: L1210
Test: Cytotoxicity against mouse L1210 cells
Format: functional, cell-based
Conditions: not given

| SMILES | IC50 [nM] |
| --- | --- |
| CCN(CCCNCCCN)Cc1c2ccccc2cc2ccccc12 | 2200 |
| NCCCNCc1c2ccccc2cc2ccccc12 | 2200 |
| NCCCCNCCCNCc1c2ccccc2cc2ccccc12 | 700 |
| CCN(CCCN)Cc1c2ccccc2cc2ccccc12 | 5100 |
| NCCCNCCCCNCc1c2ccccc2cc2ccccc12 | 400 |

Test system: not listed separately
Test: Cytotoxicity against polyamine transporter deficient […] cells
Format: ADME, cell-based
Conditions: Cricetulus griseus

| SMILES | IC50 [µM] |
| --- | --- |
| NCCCCNCCCCNCc1c2ccccc2cc2ccccc12 | 66.7 |
| NCCCNCCCNCc1c2ccccc2cc2ccccc12 | 3.4 |
| CCN(CCCCNCCCCN)Cc1c2ccccc2cc2ccccc12 | 21.9 |
| NCCCCNCc1c2ccccc2cc2ccccc12 | 7.6 |
| CCN(CCCNCCCN)Cc1c2ccccc2cc2ccccc12 | 4 |
| NCCCNCc1c2ccccc2cc2ccccc12 | 2.4 |
| NCCCCNCCCNCc1c2ccccc2cc2ccccc12 | 8.8 |
| CCN(CCCN)Cc1c2ccccc2cc2ccccc12 | 6.6 |
| NCCCNCCCCNCc1c2ccccc2cc2ccccc12 | 9.5 |

Test system: not listed separately
Test: Inhibition of PAT assessed as cytotoxicity against CHO cells
Format: cell-based
Conditions: Cricetulus griseus

| SMILES | IC50 [nM] |
| --- | --- |
| NCCCCNCCCCNCc1c2ccccc2cc2ccccc12 | 450 |
| NCCCNCCCNCc1c2ccccc2cc2ccccc12 | 1900 |
| NCCCCNCc1c2ccccc2cc2ccccc12 | 7700 |
| CCN(CCCNCCCN)Cc1c2ccccc2cc2ccccc12 | 5300 |
| NCCCNCc1c2ccccc2cc2ccccc12 | 2300 |
| NCCCCNCCCNCc1c2ccccc2cc2ccccc12 | 2500 |
| CCN(CCCN)Cc1c2ccccc2cc2ccccc12 | 7700 |
| NCCCNCCCCNCc1c2ccccc2cc2ccccc12 | 400 |

Test system: polyamine transporter
Test: Ratio of IC50 for polyamine transporter deficient […] cells to IC50 for CHO cells
Format: cell-based, Cricetulus griseus
Conditions: chinese hamster, polyamine transporter deficient CHO-GM cells and CHO cells; read-out: Ratio IC50
Procedure, shortened: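 The ratio is the IC50 in the polyamine-transport-deficient CHO-MG line (MGBG-resistant after ethylmethanesulfonate mutagenesis) divided by the IC50 in parental CHO cells.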

| SMILES | selectivity ratio |
| --- | --- |
| NCCCCNCCCCNCc1c2ccccc2cc2ccccc12 | 148 |
| NCCCNCCCNCc1c2ccccc2cc2ccccc12 | 1.8 |
| CCN(CCCCNCCCCN)Cc1c2ccccc2cc2ccccc12 | 1 |
| NCCCCNCc1c2ccccc2cc2ccccc12 | 1 |
| CCN(CCCNCCCN)Cc1c2ccccc2cc2ccccc12 | 0.8 |
| NCCCNCc1c2ccccc2cc2ccccc12 | 1 |
| NCCCCNCCCNCc1c2ccccc2cc2ccccc12 | 3.5 |
| CCN(CCCN)Cc1c2ccccc2cc2ccccc12 | 0.9 |
| NCCCNCCCCNCc1c2ccccc2cc2ccccc12 | 24 |

Test system: not listed separately
Test: Inhibition of disc eversion in Drosophila melanogaster imaginal disc cells at 18 uM in presence of spermidine
Format: functional
Conditions: not given
Procedure, shortened: as §1

| SMILES | inhibition at 18 µM [%] |
| --- | --- |
| NCCCCNCCCCNCc1c2ccccc2cc2ccccc12 | 8.7 |
| NCCCNCCCNCc1c2ccccc2cc2ccccc12 | 100 |
| NCCCCNCc1c2ccccc2cc2ccccc12 | 100 |
| CCN(CCCNCCCN)Cc1c2ccccc2cc2ccccc12 | 100 |
| NCCCNCc1c2ccccc2cc2ccccc12 | 100 |
| NCCCCNCCCNCc1c2ccccc2cc2ccccc12 | 9.9 |
| CCN(CCCN)Cc1c2ccccc2cc2ccccc12 | 90 |
| NCCCNCCCCNCc1c2ccccc2cc2ccccc12 | 23.8 |
